# Experimental data: ChEMBL document CHEMBL3860041, “Synthesis, biological evaluation and molecular modeling study of some new methoxylated 2-benzylthio-quinazoline-4(3H)-ones as nonclassical antifolates” (Bioorg Med Chem Lett, 2016)
# Experiments:
# [1] = biological target: T1, Dihydrofolate reductase (Bos taurus, UniProt P00376); experiment: Inhibition of bovine liver DHFR preincubated for 2 mins followed by addition of FH2 as substrate and NADPH
# T1 sequence (P00376 whole entry): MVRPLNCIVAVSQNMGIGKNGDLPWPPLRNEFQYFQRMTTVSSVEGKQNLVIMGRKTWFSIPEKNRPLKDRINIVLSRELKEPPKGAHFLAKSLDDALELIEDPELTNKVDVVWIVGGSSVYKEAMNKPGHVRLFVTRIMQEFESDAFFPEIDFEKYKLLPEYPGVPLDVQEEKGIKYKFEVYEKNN
# [2] = system: Staphylococcus aureus; experiment: Antimicrobial activity against Staphylococcus aureus IFO 3060 at 200 ug/disc measured after 24 hrs by agar disc-diffusion method; type: functional; conditions: IFO 3060, 24 h, read-out: DIZ
# [3] = system: Bacillus subtilis; experiment: Antimicrobial activity against Bacillus subtilis IFO 3007 at 200 ug/disc measured after 24 hrs by agar disc-diffusion method; type: functional; conditions: IFO 3007, 24 h, read-out: DIZ
# [4] = system: Escherichia coli; experiment: Antimicrobial activity against Escherichia coli IFO 3301 at 200 ug/disc measured after 24 hrs by agar disc-diffusion method; type: functional; conditions: IFO 3301, 24 h, read-out: DIZ
# [5] = system: Pseudomonas aeruginosa; experiment: Antimicrobial activity against Pseudomonas aeruginosa IFO 3448 at 200 ug/disc measured after 24 hrs by agar disc-diffusion method; type: functional; conditions: IFO 3448, 24 h, read-out: DIZ
# [6] = system: Candida albicans; experiment: Antimicrobial activity against Candida albicans IFO 0583 at 200 ug/disc measured after 48 hrs by agar disc-diffusion method; type: functional; conditions: IFO 0583, 48 h, read-out: DIZ
# [7] = system: Staphylococcus aureus; experiment: Antimicrobial activity against Staphylococcus aureus IFO 3060 measured after 24 hrs by microdilution method; type: functional
# [8] = system: Bacillus subtilis; experiment: Antimicrobial activity against Bacillus subtilis IFO 3007 measured after 24 hrs by microdilution method; type: functional
# [9] = system: Pseudomonas aeruginosa; experiment: Antimicrobial activity against Pseudomonas aeruginosa IFO 3448 measured after 24 hrs by microdilution method; type: functional
# [10] = system: Escherichia coli; experiment: microbe, parasite or virus in culture; conditions: IFO 3301, 24 h
# [11] = Growth inhibition of human CNS cancer cells after 48 hrs by SRB assay; type: functional; conditions: Cancer cell lines
# Outline: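 Five-log dose range against NCI tumor cell lines, monitoring GI50, TGI and LC50 for each cell line; MG-MID values derived across the panel; 5-fluorouracil positive control.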
# [12] = Growth inhibition of human leukemia cells after 48 hrs by SRB assay; type: functional; conditions: Leukemia cell
# Outline: (§1)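 Follow-up NCI panel testing over a 5-log dose range for each cell line. GI50, TGI and LC50 were monitored, with 5-fluorouracil run as the positive control. Values are grouped by tumour subpanel.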
# [13] = Growth inhibition of human non-small cell lung cancer cells after 48 hrs by SRB assay; type: functional; conditions: Cancer cell lines; outline: as §1
# [14] = Growth inhibition of human colon cancer cells after 48 hrs by SRB assay; type: functional; conditions: Cancer cell lines; outline: as §1
# [15] = Growth inhibition of human melanoma cells after 48 hrs by SRB assay; type: functional; conditions: Melanoma cell; outline: as §1
# [16] = Growth inhibition of human ovarian cancer cells after 48 hrs by SRB assay; type: functional; conditions: Cancer cell lines; outline: as §1
# [17] = Growth inhibition of human renal cancer cells after 48 hrs by SRB assay; type: functional; conditions: Cancer cell lines; outline: as §1
# [18] = Growth inhibition of human prostate cancer cells after 48 hrs by SRB assay; type: functional; conditions: Cancer cell lines; outline: as §1
# [19] = Growth inhibition of human breast cancer cells after 48 hrs by SRB assay; type: functional; conditions: Cancer cell lines; outline: as §1
compound,measurement,setting,value
COc1cc2nc(SCc3cc(OC)c(OC)c(OC)c3)n(-c3ccccc3)c(=O)c2cc1OC,IC50,[1],900 nM
same,zone of inhibition at 200 µg/disc,[2],15 mm
same,zone of inhibition at 200 µg/disc,[3],19 mm
same,zone of inhibition at 200 µg/disc,[4],18 mm
same,zone of inhibition at 200 µg/disc,[5],16 mm
same,zone of inhibition at 200 µg/disc,[6],8 mm
same,MIC,"[7]; IFO 3060, 24 h",8 µg/mL
same,MIC,"[8]; IFO 3007, 24 h",8 µg/mL
same,MIC,"[9]; IFO 3448, 24 h",8 µg/mL
same,MIC,[10],8 µg/mL
COc1ccc(CSc2nc3cc(OC)c(OC)cc3c(=O)n2-c2ccccc2OC)cc1,IC50,[1],600 nM
COc1ccc(-n2c(SCc3cc(OC)c(OC)c(OC)c3)nc3cc(OC)c(OC)cc3c2=O)cc1,IC50,[1],1200 nM
COc1cc2nc(SCc3cc(OC)c(OC)c(OC)c3)n(-c3ccc(Cl)cc3)c(=O)c2cc1OC,IC50,[1],900 nM
same,zone of inhibition at 200 µg/disc,[2],22 mm
same,zone of inhibition at 200 µg/disc,[3],26 mm
same,zone of inhibition at 200 µg/disc,[4],18 mm
same,zone of inhibition at 200 µg/disc,[5],12 mm
same,zone of inhibition at 200 µg/disc,[6],8 mm
same,MIC,"[7]; IFO 3060, 24 h",4 µg/mL
same,MIC,"[8]; IFO 3007, 24 h",2 µg/mL
same,MIC,[10],8 µg/mL
COc1ccc(CSc2nc3cc(OC)c(OC)cc3c(=O)n2-c2ccc(C)cc2)cc1,IC50,[1],2000 nM
COc1ccc(CSc2nc3ccc(C)cc3c(=O)n2-c2ccc(Cl)cc2)cc1,IC50,[1],100 nM
O=C(O)c1cn(C2CC2)c2cc(N3CCNCC3)c(F)cc2c1=O [CIPROFLOXACIN],zone of inhibition at 200 µg/disc,[2],32 mm
same,zone of inhibition at 200 µg/disc,[3],35 mm
same,zone of inhibition at 200 µg/disc,[4],38 mm
same,zone of inhibition at 200 µg/disc,[5],36 mm
same,MIC,"[7]; IFO 3060, 24 h",0.5 µg/mL
same,MIC,"[8]; IFO 3007, 24 h",0.5 µg/mL
same,MIC,"[9]; IFO 3448, 24 h",1 µg/mL
COc1ccc(CSc2nc3ccc(Cl)cc3c(=O)n2Cc2ccccc2)cc1,IC50,[1],1100 nM
GENTAMICIN,MIC,[7],2 µg/mL
same,MIC,[8],2 µg/mL
same,MIC,[9],1 µg/mL
COc1ccc(CSc2nc3ccc(Cl)cc3c(=O)n2-c2ccc(Cl)cc2)cc1,IC50,[1],3000 nM
COc1cc(CSc2nc3ccc(C)cc3c(=O)n2-c2ccc(C)cc2)cc(OC)c1OC,IC50,[1],1500 nM
COc1ccc(-n2c(SCc3cc(OC)c(OC)c(OC)c3)nc3ccc(Cl)cc3c2=O)c(OC)c1,IC50,[1],4000 nM
COc1ccc(CSc2nc3ccc(Cl)cc3c(=O)n2-c2ccccc2)cc1,IC50,[1],20 nM
same,zone of inhibition at 200 µg/disc,[2],14 mm
same,zone of inhibition at 200 µg/disc,[3],16 mm
same,zone of inhibition at 200 µg/disc,[4],8 mm
same,zone of inhibition at 200 µg/disc,[5],8 mm
same,zone of inhibition at 200 µg/disc,[6],8 mm
COc1cc(CSc2nc3ccc(Cl)cc3c(=O)n2-c2ccc(Cl)cc2)cc(OC)c1OC,IC50,[1],2000 nM
COc1ccc(CSc2nc3ccc(C)cc3c(=O)n2Cc2ccccc2)cc1,IC50,[1],10 nM
Clc1ccccc1C(c1ccccc1)(c1ccccc1)n1ccnc1 [CLOTRIMAZOLE],zone of inhibition at 200 µg/disc,[6],21 mm
O=c1[nH]cc(F)c(=O)[nH]1 [FLUOROURACIL],TGI,[11],> 100 µM
same,TGI,[12],> 100 µM
same,CC50,[12]; read-out: LC50 (the source's name),> 100 µM
same,GI50,[13],> 100 µM
same,TGI,[13],> 100 µM
same,GI50,[14],8.4 µM
same,TGI,[14],> 100 µM
same,GI50,[15],70.6 µM
same,TGI,[15],> 100 µM
same,GI50,[16],61.4 µM
same,TGI,[16],> 100 µM
same,GI50,[17],45.6 µM
same,TGI,[17],> 100 µM
same,GI50,[18],22.7 µM
same,TGI,[18],> 100 µM
same,GI50,[19],76.4 µM
same,TGI,[19],> 100 µM
COc1ccc(CSc2nc3ccc(Cl)cc3c(=O)n2-c2ccc(OC)cc2OC)cc1,IC50,[1],1000 nM
same,zone of inhibition at 200 µg/disc,[2],15 mm
same,zone of inhibition at 200 µg/disc,[3],18 mm
same,zone of inhibition at 200 µg/disc,[4],8 mm
same,zone of inhibition at 200 µg/disc,[5],8 mm
same,zone of inhibition at 200 µg/disc,[6],8 mm
same,MIC,"[7]; IFO 3060, 24 h",8 µg/mL
same,MIC,"[8]; IFO 3007, 24 h",4 µg/mL
COc1cc(CSc2nc3ccc(Cl)cc3c(=O)n2-c2ccc(C)cc2)cc(OC)c1OC,IC50,[1],3000 nM
COc1ccc(CSc2nc3cc(OC)c(OC)cc3c(=O)n2-c2ccccc2)cc1,IC50,[1],4000 nM
same,zone of inhibition at 200 µg/disc,[2],24 mm
same,zone of inhibition at 200 µg/disc,[3],26 mm
same,zone of inhibition at 200 µg/disc,[4],14 mm
same,zone of inhibition at 200 µg/disc,[5],8 mm
same,zone of inhibition at 200 µg/disc,[6],12 mm
same,MIC,"[7]; IFO 3060, 24 h",2 µg/mL
same,MIC,"[8]; IFO 3007, 24 h",2 µg/mL
same,MIC,[10],8 µg/mL
COc1ccc(-n2c(SCc3cc(OC)c(OC)c(OC)c3)nc3cc(OC)c(OC)cc3c2=O)c(OC)c1,IC50,[1],3000 nM
COc1ccc(CSc2nc3ccc(Cl)cc3c(=O)n2-c2ccc(C)cc2)cc1,IC50,[1],4000 nM
COc1ccc(CSc2nc3cc(OC)c(OC)cc3c(=O)n2-c2ccc(OC)cc2)cc1,IC50,[1],800 nM
COc1cc2nc(SCc3cc(OC)c(OC)c(OC)c3)n(-c3ccc(C)cc3)c(=O)c2cc1OC,IC50,[1],1200 nM
COc1ccc(CSc2nc3ccc(C)cc3c(=O)n2-c2ccccc2)cc1,IC50,[1],100 nM
same,zone of inhibition at 200 µg/disc,[2],18 mm
same,zone of inhibition at 200 µg/disc,[3],22 mm
same,zone of inhibition at 200 µg/disc,[4],16 mm
same,zone of inhibition at 200 µg/disc,[5],12 mm
same,zone of inhibition at 200 µg/disc,[6],8 mm
same,MIC,"[7]; IFO 3060, 24 h",4 µg/mL
same,MIC,"[8]; IFO 3007, 24 h",2 µg/mL
same,MIC,[10],8 µg/mL
COc1ccc(CSc2nc3ccc(C)cc3c(=O)n2-c2ccc(C)cc2)cc1,IC50,[1],1000 nM
COc1cc(CSc2nc3ccc(C)cc3c(=O)n2-c2ccc(Cl)cc2)cc(OC)c1OC,IC50,[1],900 nM
COc1ccc(CSc2nc3ccc(Cl)cc3c(=O)n2-c2ccc(OC)cc2)cc1,IC50,[1],100 nM
COc1ccc(CSc2nc3ccc(Cl)cc3c(=O)n2-c2ccccc2OC)cc1,IC50,[1],800 nM
COc1ccc(CSc2nc3ccc(C)cc3c(=O)n2-c2ccccc2OC)cc1,IC50,[1],900 nM
COc1ccc(CSc2nc3cc(OC)c(OC)cc3c(=O)n2Cc2ccccc2)cc1,IC50,[1],800 nM
COc1ccc(CSc2nc3ccc(C)cc3c(=O)n2-c2ccc(OC)cc2OC)cc1,IC50,[1],700 nM
COc1ccc(CSc2nc3cc(OC)c(OC)cc3c(=O)n2-c2ccc(Cl)cc2)cc1,IC50,[1],6000 nM
same,zone of inhibition at 200 µg/disc,[2],20 mm
same,zone of inhibition at 200 µg/disc,[3],18 mm
same,zone of inhibition at 200 µg/disc,[4],15 mm
same,zone of inhibition at 200 µg/disc,[5],8 mm
same,zone of inhibition at 200 µg/disc,[6],8 mm
same,MIC,"[7]; IFO 3060, 24 h",4 µg/mL
same,MIC,"[8]; IFO 3007, 24 h",4 µg/mL
same,MIC,[10],8 µg/mL
COc1ccc(CSc2nc3ccc(C)cc3c(=O)n2-c2ccc(OC)cc2)cc1,IC50,[1],1200 nM
COc1ccccc1-n1c(SCc2cc(OC)c(OC)c(OC)c2)nc2ccc(C)cc2c1=O,IC50,[1],1000 nM
